# LMPTP inh: LMPTP (human) inhibition; P24666; recombinant LMPTP-A, OMFP fluorogenic substrate, fluorescence intensity; inhibition, % at 20 µM; 360,000 tested, 0.22% active; AID 651560;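 active = compounds that cut the enzyme signal by at least half of the control window in the single-dose screen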
#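 material = LMPTP-A | quantity = 0.625 nM enzyme | reagent = OMFP substrate, 400 µM final | buffer or medium = Bis-Tris pH 6.0, DTT, detergent | detection = endpoint fluorescence intensity from OMFP dephosphorylation | dosing = single 20 µM dose | read-out basis = % inhibition relative to no-enzyme and uninhibited control wells | control set = no-enzyme and uninhibited controls | timing = 50 min at room temperature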
# DNMT1 inh: inhibitors of human DNMT1 | DNMT1 molecular beacon, Hinp1I cleavage, fluorescence | 360,000 tested, 0.83% active | inhibition (reported as % activation of signal), % at 10 µM | AID 588458; in the data active = inhibition above about 50%
# Scp-1 inhibitor: inhibitors of human Scp-1 phosphatase; Recombinant Scp1, phosphopeptide, malachite green phosphate absorbance; inhibition, % at 20 µM; 340,000 tested, 0.88% active; AID 493091;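 active = inhibition above about 50% at 20 µM, limit read from the data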
# Target sequence (Q9GZU7 76-261 limits assumed): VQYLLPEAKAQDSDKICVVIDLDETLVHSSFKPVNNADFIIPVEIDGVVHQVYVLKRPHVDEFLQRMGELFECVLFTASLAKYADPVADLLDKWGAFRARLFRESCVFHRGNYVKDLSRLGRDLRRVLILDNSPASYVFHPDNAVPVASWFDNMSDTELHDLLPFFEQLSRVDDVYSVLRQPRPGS
#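 Incubation: 45 min enzyme reaction at room temperature / System: truncated SCP-1 phosphatase (76-261aa) / Reagent: Phospho 17-mer peptide substrate / Buffer or medium: Acidic Tris acetate buffer with magnesium and detergent / Signal: absorbance at 630 nm / Doses: one concentration, 20 µM, with 1.0% DMSO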
# STEP block: inhibitors of human striatal-enriched phosphatase STEP; inhibition, % at 20 µM; 360,000 tested, 0.25% active; AID 588621; recombinant STEP, OMFP fluorogenic substrate, fluorescence; P54829;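 active = inhibition at 20 µM, scaled per plate between control wells, above about 37%, limit read from the data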
#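 Test system: STEP tyrosine phosphatase / Reagent: OMFP at 25 µM / Doses: 20 µM, 1% DMSO / Read-out: percent inhibition scaled to no-enzyme and uninhibited-enzyme controls, plate-pattern corrected / Detection: FITC-channel fluorescence of OMFP product / Medium: Bis-Tris buffer pH 6.0, 2.5 mM DTT, 0.005% Tween 20 / Schedule: 20 min at room temperature, dark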
# Rpn11 block: Rpn11 (human) deubiquitinase inhibition. O00487. human 26S proteasome, Ub4-pepOG fluorescence polarization; 20S core pre-blocked with epoxomicin. inhibition, % at 20 µM. 360,000 tested, 0.59% active;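 active = inhibition at 20 µM, scaled to each plate's controls, above about 33%, limit read from the data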
# Target sequence (O00487 whole entry, looked up): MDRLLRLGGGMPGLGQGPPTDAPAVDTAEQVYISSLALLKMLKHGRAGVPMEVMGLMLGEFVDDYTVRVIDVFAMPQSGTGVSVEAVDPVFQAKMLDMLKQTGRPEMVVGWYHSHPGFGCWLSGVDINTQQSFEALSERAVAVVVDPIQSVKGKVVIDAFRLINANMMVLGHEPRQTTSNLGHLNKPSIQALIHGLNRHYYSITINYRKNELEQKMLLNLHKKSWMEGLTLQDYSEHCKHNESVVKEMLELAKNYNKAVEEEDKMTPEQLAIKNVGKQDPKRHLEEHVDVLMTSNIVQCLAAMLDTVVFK
# STEP inh conf: STEP (human) phosphatase inhibition, single concentration confirmation. shares compounds with STEP block. 520 tested, 32% active. inhibition, % at 20 µM. recombinant STEP, OMFP fluorogenic substrate, fluorescence; call rule not given here
# Hits are given with their value; n = inactive; x = not tested or not shown. Sampled rows, rich in hits. Any-hit rate of the full collection: about 2%.
SMILES,LMPTP inh,DNMT1 inh,Scp-1 inhibitor,STEP block,Rpn11 block,STEP inh conf
Cc1ccccc1C(=O)NCCCCc1ccccc1,n,n,n,45.7,n,n
O=C(Nc1cccc(O)c1)C1CC(c2cccc(Br)c2)=NO1 (stereo unspecified),n,n,n,78.7,n,n
COc1cccc(/C=N/NC(=O)c2ccc(N3CCCC3=O)cc2)c1,n,n,n,n,n,x
COc1cccc(CN2CCNC(=O)C2CC(=O)N(C)C2CCOCC2)c1OC (stereo unspecified),n,n,n,n,n,x
Cc1ccc(C(=S)N2CCN(Cc3ccccc3)CC2)cc1,n,n,n,86.9,n,n
O=C(NCc1ccccc1)C1CCC(=O)N(CCCN2CCCC2=O)C1 (stereo unspecified),n,n,n,n,n,x
Cc1ccc(N=C2NC(=O)/C(=C/c3cccnc3)S2)cc1C,n,n,n,45.3,n,n
Cc1csc(=O)n1CCC(=O)OCC(=O)NNC(=O)c1ccc(Cl)cc1,n,n,n,48.8,n,n
COc1ccc(Cl)cc1NC(=S)N(CCCN1CCOCC1)Cc1cn(C)c2ccccc12,n,n,n,94.5,n,48.2
CCN1CCN(C(=S)c2ccc(Cl)c(Cl)c2)CC1,n,n,n,90.9,n,51.4
CCOc1cc(C(=O)NCCC(=O)N2CCC3(CC2)NCCc2[nH]cnc23)cc(OCC)c1OCC,n,n,n,44.8,n,n
O=C(COc1ccc([N+](=O)[O-])cc1)NC(=O)NC1CCS(=O)(=O)C1 (stereo unspecified),n,n,n,n,n,x
COc1ccc(CNC(=O)Cc2cn(C)c3ccccc23)c(OC)c1,n,n,n,n,n,x
CCCN1C(=O)c2cccc3c(N4CCCCC4)ccc(c23)C1=O,n,n,n,n,n,x
COc1ccc(-c2csc3nc(-c4cccnc4)nc(N4CCC(C(N)=O)CC4)c23)cc1OC,n,n,n,49.8,n,n
CC1(C(=O)NS(=O)(=O)c2cccc(Cl)c2)CCN1C(=O)CC1CC1 (stereo unspecified),n,n,x,n,n,x
CN1CCN(C2=NC(=O)/C(=C/c3ccccc3OS(=O)(=O)c3ccccc3)S2)CC1,n,n,n,46.6,n,n
COC(=O)c1c(NC(=O)Cc2ccccc2)sc2c1CC(C)(C)NC2(C)C,n,n,n,50.7,n,n
O=C(Nc1cccc(Cl)c1)Nc1ccc2c(c1)C(=O)OC2,n,n,n,111.5,n,n
CCC1CCCCN1C(=O)CSc1nnc(N)s1 (stereo unspecified),n,n,n,n,n,x
COc1cc(OC)c(NS(=O)(=O)c2cc(C(=O)NCCCN3CCOCC3)ccc2C)cc1Cl,n,n,x,n,n,x
COc1ccccc1/C=C/C=N/n1c(-c2n[nH]c3c2CCC3)n[nH]c1=S,n,n,n,n,n,x
CCCCNC(=O)c1nc(C2CCN(S(=O)(=O)c3ccccc3C(F)(F)F)CC2)oc1-c1ccccc1,n,n,x,n,n,x
COCCN1C(=O)COc2ccccc2C1C(=O)NCc1ccccc1 (stereo unspecified),n,x,x,x,x,x
CCOc1ccc(N(CC(=O)NC2CC2)S(=O)(=O)c2ccc(C)cc2)cc1,n,n,n,n,n,x
SMILES,LMPTP inh,DNMT1 inh,Scp-1 inhibitor,STEP block,Rpn11 block,STEP inh conf
COc1cccc(NC(=O)Cc2cn(C)c3ccccc23)c1,n,n,n,50.4,n,n
Cc1cc([N+](=O)[O-])c(C)cc1-c1ccc(/C=N/n2cnnc2)o1,n,n,n,49.8,n,n
C[C@]12c3[nH]c4cc(-c5ccco5)ccc4c3CCN1C(=O)[C@@H](CC(=O)NCCC1=CCCCC1)C[C@@H]2C(=O)N1CCOCC1,n,n,n,n,n,x
COc1cc(Cl)ccc1NC(=S)N(CCCN1CCOCC1)Cc1cn(C)c2ccccc12,n,n,n,90.7,n,49.4
COc1cc(/C=C2/SC(=S)N(CC(=O)O)C2=O)ccc1OCC(=O)Nc1ccc(C)c(C)c1,n,n,x,90.7,n,56.2
CCCNC(=O)C1(C)CCCN(C(=O)c2cc(C)n(C(C)(C)C)n2)C1 (stereo unspecified),n,n,x,n,n,x
Cc1ccc(S(=O)(=O)c2c(N)n(CCCN(C)C)c3nc4ccccc4nc23)cc1,n,n,n,n,n,x
CC1(c2ccc(Cl)cc2)NC(=O)N(CC(=O)Nc2ccc(N3CCCCC3)cc2)C1=O (stereo unspecified),n,n,n,n,n,x
O=C1c2cccnc2-c2ncccc21,n,n,n,n,n,x
COc1cc(C)c(NC(=O)c2cc(C3CC3)nc3c2cnn3C(C)C)cc1OC,n,n,n,n,n,x
COC(=O)Nc1sc2c(c1C(N)=O)CCC(C)C2 (stereo unspecified),n,n,n,97.1,n,80.5
CCOc1cc(/C=C(\C#N)C(=O)Nc2ccccc2C(=O)O)ccc1OC(=O)c1ccc(C)cc1,n,n,n,58.3,n,n
CC(C)c1ccc(S(=O)(=O)N2CCN(C(C)C(=O)N3CCCC3)CC2)cc1 (stereo unspecified),n,n,n,n,n,x
NS(=O)(=O)c1ccc(NC(=S)NC2CCCCC2)cc1,n,n,n,59.7,n,n
CC1(C(=O)NS(=O)(=O)C2CC2)CCN(C(=O)c2ccc3ccccc3n2)C1 (stereo unspecified),n,n,x,n,n,x
C=CCNC(=O)c1cc2cc(Cl)ccc2nc1N,n,x,x,x,x,x
COc1ccc(CNC(NC(=O)c2ccccc2)(C(F)(F)F)C(F)(F)F)cc1,n,n,n,n,n,x
CC(C(=O)Nc1ccc(O)cc1C(=O)O)N1C(=O)/C(=C\c2cccs2)SC1=S (stereo unspecified),n,n,n,77.0,n,79.9
CCC(CC)c1nnc(NC(=O)c2cc(C(=O)OC)cc([N+](=O)[O-])c2)s1,n,n,n,97.4,n,69.1
Cc1ccc(/C=C2/C(=N)N3N=C(CC(=O)N4CCCC4)SC3=NC2=O)o1,n,n,n,n,n,x
O=C(COc1ccc(/C=N/NC(=O)c2ccncc2)cc1)Nc1ccc([N+](=O)[O-])cc1,n,n,n,80.3,n,84.1
CCOC(=O)N1CCC(N(CCN(C)C)C(=S)Nc2cc(Cl)ccc2C)CC1,n,n,n,65.1,n,35.6
Cc1cc(N2CCN(C(=O)c3ccco3)CC2)c2ccccc2n1,n,n,n,71.1,n,n
S=C(Nc1ccccc1Cl)NC1CCC(NC(=S)Nc2ccccc2Cl)CC1 (stereo unspecified),n,n,n,43.6,n,n
CCN1CCN(C(=S)c2ccc(-c3ccccc3)cc2)CC1,n,n,n,42.5,n,n
CCN1CCN(C(=S)c2ccc(OCC(=O)NCc3ccccc3)cc2)CC1,n,n,n,64.5,n,25.4
O=C(CCCN1C(=O)/C(=C\c2ccco2)SC1=S)Nc1ccc2ccccc2c1,n,n,n,n,n,x
